Test results from ChEMBL document CHEMBL4627249, “New modification strategy of matrine as Hsp90 inhibitors based on its specific L conformation for cancer treatment” (Bioorg Med Chem, 2020).
Active and inactive are the calls of the source. The rule behind the calls is not given here.

What was measured:
HeLa [1] = assay: Induction of apoptosis in human HeLa cells assessed as late apoptotic cells at 10 uM after 48 hrs by Annexin V/propidium iodide staining based assay (reference value: 1.75 %); assay type: functional
Outline: (§1)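 HeLa cells were seeded at 2 × 10^5 per well in six-well plates and left overnight. They were then treated with 5, 10 or 20 µM for 48 h. Annexin V-FITC/PI staining was done with a commercial kit per its instructions. Early and late apoptotic fractions are given as cumulative percentages relative to untreated control.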

MDA-MB-231 = assay: Antiproliferative activity against human MDA-MB-231 cells assessed as reduction in cell viability after 48 hrs by MTT assay; assay type: functional, cell-based; conditions: MDA-MB-231, 48 h
HeLa [2] = assay: Induction of apoptosis in human HeLa cells assessed as late apoptotic cells at 5 uM after 48 hrs by Annexin V/propidium iodide staining based assay (reference value: 1.75 %); assay type: functional; outline: as §1
HeLa [3] = assay: Induction of apoptosis in human HeLa cells assessed as viable cells at 20 uM after 48 hrs by Annexin V/propidium iodide staining based assay (reference value: 95.03 %); assay type: functional; conditions: read-out: Activity; outline: as §1
HeLa [4] = assay: Cell cycle arrest in human HeLa cells assessed as accumulation of cells at S phase after 48 hrs by RNase/PI-staining based flow cytometric analysis; assay type: functional
HeLa [5] = assay: Induction of apoptosis in human HeLa cells assessed as viable cells at 5 uM after 48 hrs by Annexin V/propidium iodide staining based assay (reference value: 95.03 %); assay type: functional; conditions: read-out: Activity; outline: as §1
HeLa [6] = assay: Cell cycle arrest in human HeLa cells assessed as accumulation of cells at S phase at 20 uM after 48 hrs by RNase/PI-staining based flow cytometric analysis (reference value: 17.24 %); assay type: functional
HeLa [7] = assay: Induction of apoptosis in human HeLa cells assessed as increase in cleaved caspase 3 protein expression after 48 hrs by Western blot analysis; assay type: functional, cell-based
Outline: (§2)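 HeLa cells were treated 48 h with 12.5, 25 or 50 µM, or with DMSO vehicle. Cells were lysed 30 min in RIPA buffer with protease inhibitor cocktail and spun at 12,000 rpm for 15 min at 4 °C. Proteins were run on 6-15% SDS-PAGE and moved to nitrocellulose. Membranes were blocked in 5% non-fat milk in TBS, probed with primary and secondary antibodies, and imaged by chemiluminescence.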

HeLa [8] = assay: Cell cycle arrest in human HeLa cells assessed as accumulation of cells at G0/G1 phase at 5 uM after 48 hrs by RNase/PI-staining based flow cytometric analysis (reference value: 71.07 %); assay type: functional
HeLa [9] = assay: Induction of apoptosis in human HeLa cells assessed as early apoptotic cells at 5 uM after 48 hrs by Annexin V/propidium iodide staining based assay (reference value: 3.22 %); assay type: functional; outline: as §1
HeLa [10] = assay: Induction of apoptosis in human HeLa cells assessed as early apoptotic cells at 10 uM after 48 hrs by Annexin V/propidium iodide staining based assay (reference value: 3.22 %); assay type: functional; outline: as §1
HeLa [11] = assay: Antiproliferative activity against human HeLa cells assessed as reduction in cell viability after 48 hrs by MTT assay; assay type: functional, cell-based
Outline: (§3)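 HepG2 or HeLa cells in DMEM with 10% FBS and 1% penicillin-streptomycin were preincubated 24 h (37 °C, 5% CO2). They were then exposed for 48 h to 1, 5, 10, 20, 50 and 100 µM, diluted in medium from DMSO stocks. MTT (5 mg/mL, 20 µL) was added for 4 h, formazan dissolved in DMSO, and A490 read. Each concentration was run in triplicate. IC50 is the mean from dose-response curves of at least three independent experiments; cisplatin was the positive control.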

HeLa [12] = assay: Cell cycle arrest in human HeLa cells assessed as accumulation of cells at S phase at 5 uM after 48 hrs by RNase/PI-staining based flow cytometric analysis (reference value: 17.24 %); assay type: functional
HeLa [13] = assay: Induction of apoptosis in human HeLa cells assessed as decrease in Bcl-2 protein expression after 48 hrs by Western blot analysis; assay type: functional, cell-based; outline: as §2
HeLa [14] = assay: Induction of apoptosis in human HeLa cells assessed as increase in ratio of Bax to Bcl-2 protein expression 12.5 to 50 uM after 48 hrs by Western blot analysis; assay type: functional, cell-based; outline: as §2
HeLa [15] = assay: Cell cycle arrest in human HeLa cells assessed as accumulation of cells at G2/M phase at 20 uM after 48 hrs by RNase/PI-staining based flow cytometric analysis (reference value: 11.69 %); assay type: functional
HeLa [16] = assay: Induction of apoptosis in human HeLa cells assessed as decrease in protected caspase 3 protein expression after 48 hrs by Western blot analysis; assay type: functional, cell-based; outline: as §2
HeLa [17] = assay: Induction of apoptosis in human HeLa cells assessed as viable cells at 10 uM after 48 hrs by Annexin V/propidium iodide staining based assay (reference value: 95.03 %); assay type: functional; conditions: read-out: Activity; outline: as §1
HepG2 = assay: Antiproliferative activity against human HepG2 cells assessed as reduction in cell viability after 48 hrs by MTT assay; assay type: functional, cell-based; conditions: HepG2, 48 h; outline: as §3
HeLa [18] = assay: Induction of apoptosis in human HeLa cells assessed as late apoptotic cells at 20 uM after 48 hrs by Annexin V/propidium iodide staining based assay (reference value: 1.75 %); assay type: functional; outline: as §1
[19] = target: T1, Heat shock protein HSP90 (Homo sapiens) (UniProt P07900+P08238); assay: Inhibition of Hsp90 in human Hela cells assessed as down regulation of Hsp90 protein expression at 12.5 uM to 50 uM after 48 hrs by Western blot analysis; assay type: cell-based; outline: as §2
HeLa [20] = assay: Cell cycle arrest in human HeLa cells assessed as accumulation of cells at G0/G1 phase at 10 uM after 48 hrs by RNase/PI-staining based flow cytometric analysis analysis (reference value: 71.07 %); assay type: functional
HeLa [21] = assay: Induction of apoptosis in human HeLa cells assessed as necrotic cells at 20 uM after 48 hrs by Annexin V/propidium iodide staining based assay (reference value: 0 %); assay type: functional; outline: as §1
[22] = target: T1, Heat shock protein HSP90 (Homo sapiens)
HeLa [23] = assay: Cell cycle arrest in human HeLa cells assessed as accumulation of cells at G2/M phase at 5 uM after 48 hrs by RNase/PI-staining based flow cytometric analysis (reference value: 11.69 %); assay type: functional
HeLa [24] = assay: Induction of apoptosis in human HeLa cells assessed as accumulation of […] cells at 5 uM after 48 hrs by Annexin V/propidium iodide staining based assay (reference value: 0 %); assay type: functional; outline: as §1
HeLa [25] = assay: Cell cycle arrest in human HeLa cells assessed as accumulation of cells at G2/M phase at 10 uM after 48 hrs by RNase/PI-staining based flow cytometric analysis (reference value: 11.69 %); assay type: functional
HeLa [26] = assay: Induction of apoptosis in human HeLa cells assessed as increase in Bax protein expression after 48 hrs by Western blot analysis; assay type: functional, cell-based; outline: as §2
HeLa [27] = assay: Induction of apoptosis in human HeLa cells assessed as necrotic cells at 10 uM after 48 hrs by Annexin V/propidium iodide staining based assay (reference value: 0 %); assay type: functional; outline: as §1
HeLa [28] = assay: Cell cycle arrest in human HeLa cells assessed as accumulation of cells at S phase at 10 uM after 48 hrs by RNase/PI-staining based flow cytometric analysis (reference value: 17.24 %); assay type: functional
HeLa [29] = assay: Induction of apoptosis in human HeLa cells assessed as early apoptotic cells at 20 uM after 48 hrs by Annexin V/propidium iodide staining based assay (reference value: 3.22 %); assay type: functional; outline: as §1
HeLa [30] = assay: Cell cycle arrest in human HeLa cells assessed as accumulation of cells at G0/G1 phase at 20 uM after 48 hrs by RNase/PI-staining based flow cytometric analysis (reference value: 71.07 %); assay type: functional

## Nc1c2c(nc3ccc(C(F)(F)F)cc13)N1C[C@@H]3CCCN4CCC[C@@H]([C@H]34)[C@H]1CC2
HeLa [1]
  Activity: 17.3%
MDA-MB-231
  IC50: 22.1 µM
HeLa [2]
  Activity: 8.79%
HeLa [3]
  viability at 20 µM: 38.1%
HeLa [4]
  Activity: Dose-dependent effect
HeLa [5]
  viability at 5 µM: 72%
HeLa [6]
  Activity: 40.12%
HeLa [7]
  Activity: Dose-dependent effect
HeLa [8]
  Activity: 65.53%
HeLa [9]
  Activity: 17.51%
HeLa [10]
  Activity: 28.57%
HeLa [11]
  IC50: 19.6 µM
HeLa [12]
  Activity: 21.64%
HeLa [13]
  Activity: Dose-dependent effect
HeLa [14]
  Activity: Active
HeLa [15]
  Activity: 2.93%
HeLa [16]
  Activity: Dose-dependent effect
HeLa [17]
  viability at 10 µM: 50.1%
HepG2
  IC50: 16.1 µM
HeLa [18]
  Activity: 21.17%
[19]
  inhibition: Active
HeLa [20]
  Activity: 62.47%
HeLa [21]
  Activity: 2.62%
[22]
  ΔTm: 10.9 °C
HeLa [23]
  Activity: 12.83%
HeLa [24]
  Activity: 8.79%
HeLa [25]
  Activity: 10.86%
HeLa [26]
  Activity: Dose-dependent effect
HeLa [27]
  Activity: 4.06%
HeLa [28]
  Activity: 26.67%
HeLa [29]
  Activity: 38.07%
HeLa [30]
  Activity: 56.95%
